The text below walks through data of ChEMBL document CHEMBL2150885, “Dual anticoagulant/antiplatelet persulfated small molecules” (Eur J Med Chem, 2011).

Calls of active or inactive are those of the source. The rule behind the calls is not given here.

Series [1] relates to Plasma. Nature of the series: Anticoagulant activity in human plasma assessed as effect on APC level using CBS 42.46 as synthetic substrate at 1 x 10^-3 M. Format: functional. An outline of the steps: (§1)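 Compound in saline added to citrated human plasma. Protein C activated by a snake venom-derived activator; enzyme formed quantified by amidolytic activity on chromogenic substrate CBS 42.46. Calibration curve linear 3–150%; normal and pathological control plasmas verify accuracy. Compounds at 1 × 10⁻³ M.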

Another series is filed under the species Mus musculus. Nature of the series: Acute hepatic toxicity in CD1 mouse. Conditions: in vivo. Format: organism-based.
Series [2] is described as follows: Cytotoxicity against human A375-C5 cells at 1.5 x 10^-4 after 48 hrs. Conditions: a375-c5, 48 h. In kind it is cell-based.
Series [3] concerns Plasma. As to the kind of experiment: Anticoagulant activity in human plasma assessed as concentration required to double activated partial thromboplastin time. Format: functional. An outline of the steps: (§2)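 Pooled citrated human plasma; compounds in water (10% DMSO for some), final 5 × 10⁻³ to 0.05 × 10⁻³ M; heparin 0.1–10 UI/mL as reference. APTT, PT and TT measured on a coagulometer with commercial kits, clotting time in s. Duplicates repeated on three days (n = 6). Concentration doubling clotting time obtained by linear regression of each concentration-response curve.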

The next series concerns MCF7. Nature of the series: Cytotoxicity against human ER-positive MCF7 cells at 1.5 x 10^-4 after 48 hrs. Format: cell-based. Conditions: mcf7, 48 h.
Series [4] has as its system Platelet. Nature of the series: Antiplatelet activity against adenosine diphosphate-induced platelet aggregation in human blood at 6.25 x 10^-4 M measured for 6 mins by multiplate electrical impedance aggregometry. In kind it is functional, cell-based. In a few lines: (§3)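 Hirudin-anticoagulated (final […]) healthy-donor whole blood, used within 0.5–1 h. Compound in saline to final 6.25 × 10⁻⁴ M; saline control, acetylsalicylic acid 6.25 × 10⁻⁴ M reference. Blood mixed with saline at 37 °C for 180 s, then agonist at final TRAP-6 […], arachidonic acid 0.5 mM or ADP […]. Impedance recorded 6 min; AUC from mean of two curves, accepted if within 20%.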

In a further series the test system is NCI-H460. Nature of the series: Cytotoxicity against human NCI-H460 cells at 1.5 x 10^-4 after 48 hrs. In kind it is cell-based. Conditions: nci-h460, 48 h.
For series [5], the system named is Platelet. As to the kind of experiment: Antiplatelet activity against thrombin receptor-activating peptide-6-induced platelet aggregation in human blood at 6.25 x 10^-4 M measured for 6 mins by multiplate electrical impedance aggregometry. In kind it is functional, cell-based. An outline of the steps: as §3
The test system of series [6] is Platelet. Nature of the series: Antiplatelet activity against arachidonic acid-induced platelet aggregation in human blood at 6.25 x 10^-4 M measured for 6 mins by multiplate electrical impedance aggregometry. Format: functional, cell-based. In a few lines: as §3
Series [7] has as its system Plasma. As to the kind of experiment: Anticoagulant activity in human plasma assessed as effect on prothrombin level by PT clotting time with factor II deficient plasma at 1 x 10^-3 M.
The subject of series [8] is Plasma. As to the kind of experiment: Anticoagulant activity in human plasma assessed as effect on APC level using CBS 42.46 as synthetic substrate. Format: functional, cell-free. An outline of the steps: as §1
Series [9] deals with Plasma. Nature of the series: Anticoagulant activity in human plasma assessed as effect on prothrombin level by PT clotting time with factor II deficient plasma.
For series [10], the target named is Coagulation factor X (Homo sapiens) (UniProt P00742). Nature of the series: Inhibition of human factor 10a using CH3SO2-D-Leu-Gly-Arg-pNA, AcOH as substrate at 1 x 10^-3 M by chromogenic substrate hydrolysis assay. An outline of the steps: (§4)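 Chromogenic hydrolysis in 50 mM Tris/HCl pH 8.3, 227 mM NaCl, 0.1% BSA, with and without bovine antithrombin III (1 U/mL final). Human factor Xa 0.5 U/mL with CBS 31.39 […], or human thrombin 0.06 U/mL with Chromozym TH […]. Absorbance at 405 nm, enzyme-free blank subtracted; initial slope vs water control gives % inhibition. Compounds at 1 × 10⁻³ M; n = 6.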

Series [11] deals with Plasma. Nature of the series: Anticoagulant activity in human plasma assessed as concentration required to double prothrombin time. Format: functional. An outline of the steps: as §2
The test system of series [12] is Plasma. Nature of the series: Anticoagulant activity in human plasma assessed as concentration required to double thrombin time. In kind it is functional. In a few lines: as §2
Series [13] has as its target Antithrombin-III (Bos taurus) (UniProt P41361). Nature of the series: Inhibition of bovine antithrombin-3 at 1 x 10^-3 M.
Series [14] can be described thus: Metabolic stability of the compound in human plasma assessed as compound remaining after 3 hrs by IP-RP-HPLC analysis. Format: ADME, cell-free. The settings on record: read-out: Stability. An outline of the steps:
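Compound at 25 mM final in human plasma diluted 1:1 with PBS pH 7.4, shaken at 37 °C; sampled at 0 and 180 min, three independent samples. TBA buffer (pH 8) added for ion-pairing, quenched with 4× cold acetonitrile, centrifuged, filtered, dried, redissolved in mobile phase. Quantified by ion-pairing RP-HPLC on C-18, phosphate/TBA buffer:acetonitrile 55:45, 1.0 mL/min.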

The target in series [15] is Prothrombin (Homo sapiens) (UniProt P00734). Nature of the series: Inhibition of human thrombin using Tosyl-Gly-Pro-Arg-p-nitroaniline as substrate at 1 x 10^-3 M by chromogenic substrate hydrolysis assay. An outline of the steps: as §4
Series [16] deals with Blood. Nature of the series: Anticoagulant activity in human whole blood assessed as clotting formation time at 3.12 x 10'4 M by InTEM-TEG assay. In kind it is functional. In a few lines:
(§5)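 Citrated whole blood (citrate:blood 1:9) from healthy donors. Compound in saline diluted 1:16 into blood to final 3.12 × 10⁻⁴ or 6.25 × 10⁻⁴ M; saline control. Thromboelastography with intrinsic activator (InTEM); R clotting time and K clot formation time in s. Mean of three independent experiments in duplicate.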

Series [17] can be described thus: Antiplatelet activity against collagen-epinephrine-activated platelet in human blood assessed as closure time at 6.25 x 10^-4 M. In kind it is functional. In a few lines: (§6)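 Healthy-donor whole blood collected into hirudin (final […]), analysed within 0.5–1 h. Closure time measured in a PFA-100 under high shear through an aperture, platelets activated by a collagen-coated membrane with ADP or epinephrine.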

Series [18] is described as follows: Antiplatelet activity against collagen-ADP-activated platelet in human blood assessed as closure time at 6.25 x 10^-4 M. In kind it is functional. In a few lines: as §6
The subject of series [19] is Blood. Nature of the series: Anticoagulant activity in human whole blood assessed as clotting time at 3.12 x 10'4 M by thromboelastography assay. Format: functional. An outline of the steps: as §5

Chain of Coagulation factor X (Homo sapiens) (P00742 41-179 limits assumed): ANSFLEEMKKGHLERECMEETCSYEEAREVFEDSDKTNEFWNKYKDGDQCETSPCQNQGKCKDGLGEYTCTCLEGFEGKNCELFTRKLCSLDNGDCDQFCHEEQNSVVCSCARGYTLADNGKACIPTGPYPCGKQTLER
Chain of Coagulation factor X (Homo sapiens) (P00742 235-488 limits assumed): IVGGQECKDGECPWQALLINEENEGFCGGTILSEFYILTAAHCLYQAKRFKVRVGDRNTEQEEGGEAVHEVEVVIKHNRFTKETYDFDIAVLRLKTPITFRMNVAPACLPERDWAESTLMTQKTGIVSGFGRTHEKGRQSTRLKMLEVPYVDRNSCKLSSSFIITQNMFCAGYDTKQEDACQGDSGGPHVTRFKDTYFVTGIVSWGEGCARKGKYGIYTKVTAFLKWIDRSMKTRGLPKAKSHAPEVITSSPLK
Chain of Antithrombin-III (Bos taurus) (P41361 whole entry): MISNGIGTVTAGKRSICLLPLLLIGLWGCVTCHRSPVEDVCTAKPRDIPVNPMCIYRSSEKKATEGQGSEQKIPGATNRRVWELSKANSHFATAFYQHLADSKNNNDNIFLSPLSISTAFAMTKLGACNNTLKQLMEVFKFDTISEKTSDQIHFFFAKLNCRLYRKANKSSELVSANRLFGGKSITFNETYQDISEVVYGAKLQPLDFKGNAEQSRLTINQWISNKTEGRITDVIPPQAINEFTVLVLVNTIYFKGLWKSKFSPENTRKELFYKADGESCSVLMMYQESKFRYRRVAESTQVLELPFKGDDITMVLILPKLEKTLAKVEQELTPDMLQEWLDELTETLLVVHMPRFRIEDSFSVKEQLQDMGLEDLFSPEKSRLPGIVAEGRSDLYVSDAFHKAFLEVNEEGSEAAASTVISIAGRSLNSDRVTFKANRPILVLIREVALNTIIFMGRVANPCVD

Turning to `COc1ccc(-c2cc(=O)c3c(O)cc(O[C@@H]4O[C@H](CO[C@@H]5O[C@@H](C)[C@H](OS(=O)(=O)[O-])[C@@H](OS(=O)(=O)[O-])[C@H]5OS(=O)(=O)[O-])[C@@H](OS(=O)(=O)[O-])[C@H](OS(=O)(=O)[O-])[C@H]4OS(=O)(=O)[O-])cc3o2)cc1O.[Na+].[Na+].[Na+].[Na+].[Na+].[Na+]` [HEXASULFATED DIOSMIN], the Activity in the series on Plasma [1] is given as 87%; in the series filed under Mus musculus, “Non-toxic”; in [2], “Non-toxic”; in the series on MCF7 it was “Non-toxic”; with NCI-H460, “Non-toxic”; with Plasma [7] it was 54%. The 2aPTT with Plasma [3] worked out at 4.35 ×10⁻⁴ M. Moreover, the AUC in the series on Platelet [4] was found to be 200 AU.min; in the series on Platelet [5] it was 1090 AU.min; with Platelet [6], 340 AU.min.

Take `C[C@@H]1O[C@@H](OC[C@H]2O[C@@H](Oc3c(-c4ccc(OS(=O)(=O)[O-])c(OS(=O)(=O)[O-])c4)oc4cc(OS(=O)(=O)[O-])cc(OS(=O)(=O)[O-])c4c3=O)[C@H](OS(=O)(=O)[O-])[C@@H](OS(=O)(=O)[O-])[C@@H]2OS(=O)(=O)[O-])[C@H](OS(=O)(=O)[O-])[C@H](OS(=O)(=O)[O-])[C@H]1OS(=O)(=O)[O-].[Na+].[Na+].[Na+].[Na+].[Na+].[Na+].[Na+].[Na+].[Na+].[Na+]`: the Activity with Plasma [1] was 28.5%; in the series listed under Mus musculus, “Non-toxic”; in series [2], “Non-toxic”; in the series with Plasma [8], “Dose-dependent effect”; with MCF7, “Non-toxic”; in the series with Plasma [9], “Dose-dependent effect”. Besides, the Activity result with NCI-H460 is listed as “Non-toxic”; in the series with Plasma [7], 9%. Also, the AUC came to 230 AU.min in the series on Platelet [4], 950 AU.min in the series with Platelet [5] and 215 AU.min in the series with Platelet [6].

Take `O=S(=O)([O-])OC[C@H]1O[C@@H](Oc2cc(/C=C/c3ccc(OS(=O)(=O)[O-])cc3)cc(OS(=O)(=O)[O-])c2)[C@H](OS(=O)(=O)[O-])[C@@H](OS(=O)(=O)[O-])[C@@H]1OS(=O)(=O)[O-].[Na+].[Na+].[Na+].[Na+].[Na+].[Na+]`: the Activity was 50.5% in the series with Plasma [1]; “Dose-dependent effect” in the series on Plasma [11]; “Dose-dependent effect” with Plasma [12]; 1.95 mM in the series with Plasma [12] (record 2); “Non-toxic” in [2]; “Dose-dependent effect” in the series with Plasma [3]. Further, the Activity result is “Dose-dependent effect” in the series with Plasma [8]; “Non-toxic” in the series on MCF7; “Dose-dependent effect” in the series with Plasma [9]; “Non-toxic” in the series on NCI-H460; 12% in the series with Plasma [7]. Besides, the inhibition entry in series [10], in [13] and in [15] was “inactive” in each case. Besides, the 2PT in the series with Plasma [11] was 1.77 mM. Also, the remaining at 3 h in series [14] was 95%. Further, the 2aPTT in the series with Plasma [3] was determined as 0.146 mM. In addition, the Time with Blood [16] is given as 136 s; in series [17], 273 s; in [18], 212 s; in the series on Blood [19], 447 s. Moreover, the values for the AUC with Platelet [4], in the series with Platelet [5] and in the series on Platelet [6] were 173 AU.min, 1020 AU.min and 400 AU.min, respectively.
